Test results as given in publication PMC5532717 (ACS Central Science, 2017).

What was measured:
Format in all cases: biochemical
human α-glucosidase GAA [1] = biological target: T1, human α-glucosidase GAA (Homo sapiens, UniProt P10253); assay: Inhibition kinetics, recombinant GAA, 2,4-DNP-α-Glc
human α-glucosidase GAA [2] = biological target: T1, human α-glucosidase GAA; assay: In vitro apparent IC50, recombinant GAA
Outline: (§1)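 The enzyme source was GBA2-overexpressing HEK293T lysate or recombinant human GAA. It was preincubated 30 min at 37 °C with a range of test compound concentrations, then transferred into 4-MU glucoside substrate mixture to measure residual activity. Quenched with 1 M NaOH–glycine pH 10.3; 4-MU fluorescence at λex 366/λem 445 nm. Apparent IC50 is the mean of three technical replicates.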

GBA2 = biological target: T2, GBA2 (Homo sapiens, UniProt Q9HCG7); assay: In vitro apparent IC50, GBA2 overexpressing HEK293T lysate, 4-MU-β-Glc
T2 sequence (Q9HCG7 1-927): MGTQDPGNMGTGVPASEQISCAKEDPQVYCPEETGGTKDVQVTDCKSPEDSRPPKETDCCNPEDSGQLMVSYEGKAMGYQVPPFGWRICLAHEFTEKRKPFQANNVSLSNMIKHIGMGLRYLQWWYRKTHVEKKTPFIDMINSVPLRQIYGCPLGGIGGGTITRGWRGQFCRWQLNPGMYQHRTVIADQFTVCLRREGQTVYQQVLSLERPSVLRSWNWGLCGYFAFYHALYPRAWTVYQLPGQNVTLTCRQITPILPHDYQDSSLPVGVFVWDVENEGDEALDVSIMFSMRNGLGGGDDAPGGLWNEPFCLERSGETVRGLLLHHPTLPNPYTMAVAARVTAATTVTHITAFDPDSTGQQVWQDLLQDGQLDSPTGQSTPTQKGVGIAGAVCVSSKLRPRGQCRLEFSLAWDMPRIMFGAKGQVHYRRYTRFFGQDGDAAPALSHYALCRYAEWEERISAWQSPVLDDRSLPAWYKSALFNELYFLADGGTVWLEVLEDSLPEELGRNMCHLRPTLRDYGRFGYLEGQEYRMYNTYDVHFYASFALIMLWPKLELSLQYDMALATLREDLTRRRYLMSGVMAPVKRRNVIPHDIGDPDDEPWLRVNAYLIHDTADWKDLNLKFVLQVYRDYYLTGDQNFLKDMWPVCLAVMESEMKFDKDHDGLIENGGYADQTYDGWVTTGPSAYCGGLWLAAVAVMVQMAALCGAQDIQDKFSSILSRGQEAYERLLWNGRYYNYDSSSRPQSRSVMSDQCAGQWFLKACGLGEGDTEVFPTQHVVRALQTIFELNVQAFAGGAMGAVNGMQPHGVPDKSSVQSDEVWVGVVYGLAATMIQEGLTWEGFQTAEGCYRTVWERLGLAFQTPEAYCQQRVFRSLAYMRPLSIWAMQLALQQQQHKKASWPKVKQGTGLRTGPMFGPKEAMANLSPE
Outline: as §1

human β-glucosidase GBA1 [3] = biological target: T3, human β-glucosidase GBA1 (Homo sapiens, UniProt P04062, R534H); assay: In vitro apparent IC50, recombinant GBA1
T3 sequence (P04062 40-536 R534H): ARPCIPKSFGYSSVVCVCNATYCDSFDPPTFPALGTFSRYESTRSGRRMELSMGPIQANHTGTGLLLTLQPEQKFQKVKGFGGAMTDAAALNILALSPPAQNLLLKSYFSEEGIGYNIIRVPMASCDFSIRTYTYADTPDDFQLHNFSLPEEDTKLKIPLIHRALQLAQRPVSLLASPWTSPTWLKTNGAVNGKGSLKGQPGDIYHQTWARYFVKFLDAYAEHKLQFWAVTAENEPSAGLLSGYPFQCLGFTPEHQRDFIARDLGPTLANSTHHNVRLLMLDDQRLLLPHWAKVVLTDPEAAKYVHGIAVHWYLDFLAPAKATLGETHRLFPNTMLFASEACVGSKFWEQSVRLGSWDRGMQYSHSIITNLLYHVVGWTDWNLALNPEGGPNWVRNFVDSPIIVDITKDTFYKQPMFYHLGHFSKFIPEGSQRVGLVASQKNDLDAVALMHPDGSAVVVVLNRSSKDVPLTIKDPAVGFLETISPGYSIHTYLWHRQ
Outline: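 Recombinant human GBA1 (Cerezyme) preincubated with a range of test compound concentrations for 30 min at 37 °C, then added to 4-MU-Glc substrate mixture to measure residual activity. Reaction quenched with 1 M NaOH–glycine (pH 10.3); 4-MU fluorescence read at λEX 366 / λEM 445 nm. Apparent IC50 is the mean of three technical replicates.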

human β-glucosidase GBA1 [4] = biological target: T3, human β-glucosidase GBA1; assay: Inhibition kinetics, recombinant GBA1, 2,4-DNP-β-Glc; details: irreversible inhibition, 37 °C, pH 5.2
Outline: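 Recombinant human GBA1 preincubated with test compound for 0.5–8 min (fast inhibitors) or 0.5–360 min (slow), then added to 2,4-DNP-Glc. Residual rate taken from 400 nm absorbance versus a no-inhibitor control. kobs is the slope of −ln V/V0 versus time; kinact and KI come from a hyperbolic fit of kobs versus [I]. For fast inhibition (>50% after 30 s), kinact/KI is the linear slope at [I] ≪ KI.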

Ki (human α-glucosidase GAA [1]): > 500000 nM
IC50 (human α-glucosidase GAA [2]): > 100000 nM
IC50 (GBA2): 139 ± 60 nM
IC50 (human β-glucosidase GBA1 [3]): 165 ± 4 nM
β-glucosidase GBA1 kinact (human β-glucosidase GBA1 [4]): 0.72 min^–1
SMILES: OC[C@@H]1[C@@H](O)[C@H](O)[C@@H](O)[C@@H]2O[C@H]12 [Compound 1, cyclophellitol, reference compound]
